TDP2 absorb: human TDP2 enzyme inhibitors, primary screen, biochemical, epi absorbance, recombinant enzyme. 370,000 compounds, 0.34% hits. T5PNP hydrolysis, p-nitrophenol absorbance 415 nm. inhibition, % at 12.8 µM. AID 720702, 2013;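 active = inhibition above the mean of all tested compounds plus 3 SD, set per campaign, cut at about 25% in these data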;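 also: 0% = DMSO with enzyme and 100% = buffer with substrate but no TDP2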
Target sequence (O95551 whole entry, looked up): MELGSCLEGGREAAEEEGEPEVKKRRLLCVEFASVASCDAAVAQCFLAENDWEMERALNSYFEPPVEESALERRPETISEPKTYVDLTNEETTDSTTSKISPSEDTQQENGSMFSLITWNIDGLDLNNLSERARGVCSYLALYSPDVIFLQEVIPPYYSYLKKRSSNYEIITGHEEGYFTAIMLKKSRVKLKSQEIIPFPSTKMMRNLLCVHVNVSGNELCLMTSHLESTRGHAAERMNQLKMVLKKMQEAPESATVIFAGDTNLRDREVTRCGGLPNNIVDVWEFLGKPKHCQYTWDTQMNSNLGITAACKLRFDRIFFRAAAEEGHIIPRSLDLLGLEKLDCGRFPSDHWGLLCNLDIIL
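Material: recombinant human TDP2; quantity: TDP2 enzyme at 120 nM final; medium: Tris-HCl pH 7.5 with MgCl2; compound: single concentration, 12.8 µM nominal, with 1% DMSO; incubation: 2 h enzyme incubation at 37 °C; signal: epi absorbance; measure: percent inhibition; benchmarks: high control without enzyme, low control DMSO plus TDP2; repeats: singlicate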
MBD2 DNA inh: inhibitors of MBD2 binding to methylated DNA, primary screen, biochemical, TR-FRET, DNA-binding domain, human. 370,000 compounds, 0.31% hits. MBD2 binding to methylated oligonucleotide. inhibition, % at 4.4 µM. Methyl-CpG-binding domain protein 2 (Homo sapiens), Q9UBB5; in the data active = inhibition above about 13%
NSD2 HMT inh: NSD2 histone methyltransferase inhibitors, primary screen, biochemical, AlphaScreen, single concentration, set 2; inhibition, % at 12.5 µM; NSD2 peptide methylation, 120 min; 310,000 compounds, 0.54% hits; Histone-lysine N-methyltransferase NSD2 (Homo sapiens), O96028; in the data active = inhibition above about 50%
UHRF1 binding: UHRF1 methylated DNA binding inhibitors, primary screen, counter-screen for MBD2 inhibitor project, biochemical, TR-FRET, human UHRF1, single concentration; AID 687016, 2013; inhibition, % at 4.4 µM; UHRF1 binding to methylated oligo; 370,000 compounds, 0.75% hits; in the data active = inhibition above about 21%;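 also: UHRF1 SRA domain binding a hemimethylated CpG hairpin DNA probe; 0% = median of test compound wells and 100% = reference inhibitor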
Casp6 inh: human caspase-6 inhibitors, primary screen, biochemical, VEID-R110 fluorescence, single point, set 2; purified caspase-6, Z-VEID-R110 cleavage fluorescence; inhibition, % at 12.5 µM; AID 686996, 2013; 350,000 compounds, 0.53% hits;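 active = mean inhibition across replicates at least about 35%, with every replicate also reaching that limit, limit read from the data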;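 also: 0% = median of neutral control wells and 100% = no fluorescence left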
Target sequence (P55212 24-179 limits assumed): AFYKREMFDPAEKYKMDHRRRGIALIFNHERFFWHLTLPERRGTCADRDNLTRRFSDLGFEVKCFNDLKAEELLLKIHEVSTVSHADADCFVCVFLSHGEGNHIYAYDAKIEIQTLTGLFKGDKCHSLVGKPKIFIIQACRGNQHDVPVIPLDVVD
Target sequence (P55212 194-293 limits assumed): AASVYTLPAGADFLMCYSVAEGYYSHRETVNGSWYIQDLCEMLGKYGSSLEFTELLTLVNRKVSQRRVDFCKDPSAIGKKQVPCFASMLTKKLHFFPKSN
LEDGF integ inh: blockers of LEDGF/p75-dependent integrase strand transfer – biochemical, TR-FRET, high throughput, primary screen. HIV-1 integrase (with human LEDGF/p75). TR-FRET IN-LEDGF/p75 DNA integration, Eu/Cy5. inhibition, % at 3.7 µM. 370,000 compounds, 0.64% hits. AID 743269, 2014;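 active = inhibition above the screen-wide mean plus 3 SD, cut at about 13% in these data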;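 also: signal is the Cy5 over europium emission ratio at 671 and 618 nm; 0% = plate median of compound wells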
* = called active by the depositor; x = no result shown. In the library only some 1.9% were active in any assay of this set; here they are far more common.

SMILES | TDP2 absorb | MBD2 DNA inh | NSD2 HMT inh | UHRF1 binding | Casp6 inh | LEDGF integ inh
CCOC(=O)c1c(C)[nH]c(C)c1S(=O)(=O)NCCCN1CCOCC1 | -12 | -2 | 0 | -1 | -7 | -3
Cc1ccc(S(=O)(=O)Nc2ccc3c(c2)C(=O)N([C@H](C)CO)C[C@@H](C)[C@@H](CN(C)C(=O)Nc2cccc4ccccc24)OCCCC[C@@H](C)O3)cc1 | x | x | x | x | 3 | x
CN(C)CC(=O)Nc1ccc2c(c1)[C@@H]1C[C@@H](CC(=O)NCc3ccccn3)O[C@@H](CO)[C@@H]1O2 | x | x | x | x | 2 | x
N=C1C(c2nc3ccccc3s2)=C(O)CN1NC(=O)c1ccco1 | 6 | -2 | 1 | 39* | 5 | -3
COc1ccc(S(=O)(=O)N(C)C[C@@H]2Oc3c(NC(=O)CCCCCC(=O)Nc4ccccc4N)cccc3C(=O)N([C@H](C)CO)C[C@H]2C)cc1 | x | x | x | x | 0 | x
COc1cccc(NC(=O)CN(C)C(=O)CNC(=O)c2sc3ccccc3c2Cl)c1 | -11 | 8 | 4 | 21* | -71 | 5
CN(Cc1ccc(Cl)c(Cl)c1)C(=O)C1CSC2(C)CCC(=O)N12 (stereo not drawn) | -5 | 0 | -2 | 28* | 1 | 2
O=C(O)c1cc([N+](=O)[O-])cc2c1C=Cc1ccccc1O2 | 12 | 4 | 4 | 4 | 38* | 2
COc1cccc(N2CC(O)=C(c3nc4ccccc4s3)C2=N)c1 | -2 | -1 | 0 | 23* | 3 | -3
C[C@H](CO)N1C[C@H](C)[C@@H](CN(C)Cc2ccc(F)cc2)Oc2cc(C#CCN(C)C)ccc2S1(=O)=O | x | x | x | x | -5 | x
CCC(CC)C(=O)Nc1c2c(nn1-c1ccc(OC)cc1)CS(=O)C2 (stereo not drawn) | -22 | -3 | 0 | 39* | x | 0
CN(C)S(=O)(=O)N1C(=O)c2ccccc2C1=O | -16 | -11 | -3 | 1 | 1 | 10
COc1ccccc1OCC(=O)NCCSCc1ccccc1Cl | -2 | 5 | -1 | 25* | x | 2
Cc1ccc(-c2csc(NCCn3c(-c4ccncc4)nc4ccccc43)n2)cc1 | -9 | -4 | x | 22* | -1 | 0
C[C@H](CO)N1C[C@H](C)[C@@H](CN(C)Cc2ccncc2)Oc2ccc(NC(=O)Cc3cn(C)c4ccccc34)cc2C1=O | x | x | x | x | -2 | x
COc1ccc2c(c1OC)CN(C)CCc1cc3c(cc1C(=O)C2)OCO3 | 13 | 13 | -1 | 21* | 12 | 6
CO[C@H]1CN(C)C(=O)c2cc(NC(=O)C3CC3)ccc2OC[C@@H](C)N(C(=O)CN(C)C)C[C@H]1C | x | x | x | x | 3 | x
CCOC(=O)[C@]12CCC=C1N(Cc1ccccc1)C(=O)[C@H](CC(=O)NCCC(C)C)C2 | 4 | -3 | x | 24* | -2 | -3
COc1ccc(C(=O)OCC(=O)c2ccc3c(c2)NC(=O)CO3)cc1OC | -4 | -3 | -2 | 58* | 0 | 3
Cc1cccc(OCCCn2c(=O)oc3ccc(C)cc32)c1 | 0 | 11 | x | 25* | 3 | 12
Cc1nnc(Sc2cc(NCCCO)c([N+](=O)[O-])c3nonc23)s1 | -3 | -8 | x | -16 | 13 | -2
O=C(NCC(=O)N1CC=C(c2ccccc2)CC1)c1ccc(OC(F)F)cc1 | 5 | -4 | -4 | 1 | 0 | 0
CO[C@@H]1CN(C)C(=O)c2cc(NC(=O)C3CC3)ccc2OC[C@@H](C)NC[C@H]1C | x | x | x | x | 1 | x
CCOc1ncccc1C(=O)Nc1ccc(F)c(Cl)c1 | -2 | 8 | -1 | 76* | -1 | 0
C[C@H](CO)N1C[C@H](C)[C@@H](CN(C)S(=O)(=O)c2ccc(F)cc2)OCCCC[C@H](C)Oc2ccc(NC(=O)C3CCCCC3)cc2C1=O | x | x | x | x | 0 | x
SMILES | TDP2 absorb | MBD2 DNA inh | NSD2 HMT inh | UHRF1 binding | Casp6 inh | LEDGF integ inh
CN(c1ccccc1)c1ccc(/C=C(\CCC(=O)O)c2nc3ccccc3s2)cc1[N+](=O)[O-] | -9 | 1 | 23 | -2 | 38* | 2
Nc1ccc(Sc2ccccc2Cl)nc1 | -4 | -7 | x | 0 | 43* | 3
COc1cc(C(=S)N2CCOCC2)ccc1OC(=O)c1cccc(C)c1 | -7 | 5 | -1 | 24* | 1 | -3
COc1ccc(S(=O)(=O)n2nc(OC(C)=O)cc2N(C(C)=O)C(C)=O)cc1 | 29* | 1 | x | 16 | 2 | 6
COc1ccc(S(=O)(=O)Nc2ccc3c(c2)C(=O)N([C@@H](C)CO)C[C@H](C)[C@H](CN(C)S(=O)(=O)c2ccccc2)OCCCC[C@@H](C)O3)cc1 | x | x | x | x | 1 | x
COc1cc(NC(=O)CSc2nnnn2Cc2ccc3c(c2)OCO3)cc(OC)c1 | 4 | 13 | x | 24* | x | 4
C[C@H]1CN([C@@H](C)CO)S(=O)(=O)c2ccc(C#CC3CC3)cc2O[C@@H]1CN(C)C(=O)c1cnccn1 | x | x | x | x | 2 | x
O=C(Cc1ccncc1)NCC[C@@H]1CC[C@@H](NC(=O)C2CCOCC2)[C@H](CO)O1 | x | x | x | x | -1 | x
CCN(C(=O)COC(=O)CNC(=O)c1cccc(C)c1)c1c(N)n(Cc2ccccc2)c(=O)[nH]c1=O | 3 | 1 | -5 | 0 | 4 | -2
CNC(=O)C[C@H]1CC[C@H]2[C@H](COc3ccc(NS(=O)(=O)c4cccc(F)c4)cc3C(=O)N2C)O1 | x | x | x | x | -1 | x
CC(C)N1CCC(N2CCN(Cc3ccc4nonc4c3)CC2CCO)CC1 (stereo not drawn) | -2 | 0 | 1 | -2 | -12 | 1
CC(C)C[C@@H](CN)NC(=O)c1nc[nH]c1C(=O)N[C@@H](Cc1ccccc1)C(=O)CNC[C@H](C)NC(=O)c1nc[nH]c1C(=O)N[C@@H](CC(C)C)C(=O)O | 1 | 9 | x | 21* | 2 | -2
CC(C)NC(=O)N(C)C[C@H]1Oc2ccc(NC(=O)Nc3ccc(F)cc3)cc2C(=O)N([C@H](C)CO)C[C@H]1C | x | x | x | x | 1 | x
COc1ccc(S(=O)(=O)N2CCC(C(=O)Nc3nccs3)CC2)cc1 | 0 | -4 | -5 | 30* | 0 | -2
C[C@@H]1CN([C@H](C)CO)C(=O)c2cc(NC(=O)Nc3ccc(C(F)(F)F)cc3)ccc2O[C@@H]1CN(C)Cc1ccc(Cl)c(Cl)c1 | x | x | x | x | -2 | x
CCN1[C@@H]2c3ccc(-c4ccccc4OC)c(=O)n3C[C@@H]2[C@@H](CO)[C@@H]1C(=O)NCc1ccccc1 | x | x | x | x | 1 | x
COc1ccc(-c2cc(-c3ccccc3)nc(Cl)n2)cc1OC | -5 | -4 | -18 | 30* | 3 | 3
COc1cc(CN2CCCCCC2)cc(OC)c1 | 8 | 3 | 1 | 3 | -15 | 1
O=C(CSc1nnc(-c2cccs2)n1-c1ccccc1)N1CCCc2ccccc21 | -1 | 0 | 14 | -5 | x | -4

Screens (PubChem)
